Reference: the EternaBench riboswitch data

Tested on: MS2 coat protein
Assay: apparent Kd, MS2 coat protein; higher = weaker binding; RNA-MaP array; FMN 200 µM where present
In short: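 Apparent Kd: the median of filtered binding-curve fits from single clusters. Designs were transcribed on Illumina sequencing-chip clusters by stalled E. coli RNA polymerase and titrated with SNAP-549-labelled MS2 coat protein from 0.7 or 1.5 nM, doubling to 3 µM, in 100 mM Tris-HCl pH 7.5, 80 mM KCl, 4 mM MgCl2, BSA, DTT, yeast tRNA and Tween-20. Each series ran without and then with constant ligand, and green signal was normalised to red-channel RNA signal and control-cluster median Fmax.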

[1] = designed as: ON switch for flavin mononucleotide, no ligand
[2] = ligand present: flavin mononucleotide, designed as: ON switch for flavin mononucleotide
[3] = designed as: OFF switch for flavin mononucleotide, no ligand
[4] = ligand present: flavin mononucleotide, designed as: OFF switch for flavin mononucleotide

Sequence | apparent Kd [1] | apparent Kd [2] | apparent Kd [3] | apparent Kd [4]
UGCUACUAGGGAGGAUAUGGGAAGAUACAUGAGGAUCACCCAUGUUUAAGAAUGCCGAGAGGCAACUAGAAGGCCCUAGUACCU | 401 nM | 22.1 nM | – | –
UAUAACAUGAGGAUCACCCAUGUGGUCGUCGUGGCCCUGUGACAGGAUAUCGGAGUUGGAGCAUACGAGAAGGGUUACGCGGCC | – | – | 10.5 nM | 12.4 nM
GCCAGGCAUGUAGGAUAUCCAUUGCGUCGCGUUGGAGAAGGGCAACACACAUGAGGAUCACCCAUGUGGUCACCCAUGUAGUGU | – | – | 489 nM | 524 nM
CAUGUGUAAGGAUAUGACAAUGGUAUCUUCGGAUACCAUUGUCAGAAGGUACAUGAGGAUCACCCAUGUAGAUC | – | – | 55 nM | 240 nM
GCACGGUUGGUAGGAUAUCAUUGCGAUUAGCUAUGAGAAGGACCACAUGAGGAUCACCCAUGUCCUCUAAUUAGCCUGCCGUGC | – | – | 152 nM | 355 nM
CAAUUGGCACAGAAGGGUGACAUGAGGAUCACCCAUGUAGCGUGGCAUUCAGGAGGAGCCACGCCACAGGAUAUGUGCCGGCAC | 138 nM | 116 nM | – | –
UAAAAGCUAGGAUAUACAUGAGGAUCACCCAUGUCACGGGUCCACUCAUCCUAUACGUGUAGAAGGAGCGACCC | – | – | – | 19.2 nM
CCGGGACAUGAGGAUCACCCAUGUUUCGUUUAUAGUAAAGCACAGGAUAUGAUGAAACAGGUUUCUCAGAAGGGUGUUCCGAAA | 63.2 nM | 67.8 nM | – | –
AAAACGGCACGUCCCGUGCCAACUACAGAAGGCCAACAUGAGGAUCACCCAUGUACAAACUAGAUGGAGGAUAUGUAGGUUCUA | 6.19 nM | 4.24 nM | – | –
UGUGUGAGACAGGAUAUGCCGGUUGUAUUGCUGGUAGAAGGGUCUACAUGAGGAUCACCCAUGUGGCCGGUUGG | – | – | 18.6 nM | 23.2 nM
CCUCCCUGAGGAUAUCCACCCUCAUACAUGAGGAUCACCCAUGUUCAACCCUGGGUUCCCGGAGAAGGCAGUUUUC | – | – | 97.2 nM | 102 nM
UGAUAGGACAGAGGAUAUACGUGCUAGAGAUACUAGCAAAGUAUCUUGACAUGAGGAUCACCCAUGUAGAAGGCUGUCCUAUCU | – | – | 5.99 nM | 14.3 nM
AAAAGACAUGAGGAUCACCCAUGUAAAAACGUGGGAGGAUAUGUAUGGAAACCAGACUGUACAGAAGGCCUUUGUC | 138 nM | 164 nM | – | –
UGUCCAUAGCAGAAGGACAUGAGGAUCACCCAUGUAAUCAUACAACCAAAUGUAGGAUAUGCUAUGGACUAAGAGCGAAAGCUC | – | – | 7.5 nM | 34.4 nM
UAAAUUCGAAACAUGAGGAUCACCCAUGUGUUGUGGUUUAUAUAGGAUAUGUGGAUACUUUUUUGACAGAAGGAUGAUGGUACU | 13.2 nM | 10.9 nM | – | –
AAAACAUGAGGAUCACCCAUGUAAAGAUCGGUUAAUAGAAGUGAGGAUAUGCUUAAUAUAAGGUAGCAGAAGGCACUGGGUACA | 23.3 nM | 25.7 nM | – | –
ACAUGAGGAUCACCCAUGUAGAAUGGAGAAGGUAGAUACUUGUGACUCUCCCAUGUACAUAGGACUGAGGAUAUUCUAAUAAUU | 49.6 nM | 40.2 nM | – | –
GUAGCUUAUGAGAAGGCGAUCAUGAAACAUGAUCGAGGAUAUCAUGUAAACAUGAGGAUCACCCAUGUAUGGGUAUUAUGCUAC | 313 nM | 42.9 nM | – | –
GUCAUGUGAGGAUAUGUAUUGCGCAUGCCGAAAACAUGGCGGCAGAAGGCACAUGAGGAUCACCCAUGUGGGUU | – | – | 62.7 nM | 34.4 nM
GGGUCAACAUGAGGAUCACCCAUGUAGGAUAUCGCUAUUGUAAUCAUGAAACAUGAUUACAAUAGCGAGAAGGACAUAUGCUUU | – | – | 12.3 nM | 25.4 nM
UUUUAACAUGAGGAUCACCCAUGUGAGGAUAUCGAAAUUUAUAUUAAUAUUUUUAAAACGAGAAGGCACAUUUU | – | – | 61.3 nM | 84.8 nM
AGUCGGAGCAGAGGAUAUAUACAUGAGGAUCACCCAUGUAAAUGAAUGAGCUGGAAACAGCAAGUAUAGAAGGCUGCUCCGACA | – | – | 15.2 nM | 16 nM
AGUUGGCGAGGAUAUACAUGAGGAUCACCCAUGUGAAAUCGAGAAAAAAUAGGGAAAAGUAGAAGGCGCAGACA | – | – | 10.3 nM | 12.1 nM
GGAUAGGACGGAGGAUAUACGUGCUAGAGAUACUAGCAAAAUUUCCUCACAUGAGGAUCACCCAUGUAGAAGGCUGUCCUAUCG | – | – | 12.2 nM | 222 nM
UUGGACGUCGUAGGAUAUGUAGGAUAUUCCUACAUGAGGAUCACCCAUGUUGACAUGGAAGAAGGACAGAAGGACCAUGUCCAU | 451 nM | 14.8 nM | – | –
GUGAGGUAAGGAUAUAGUAGUGAAGGUAAAAUAUGAGAAUGCUAGAAGGUACAUGAGGAUCACCCAUGUUAGGG | – | – | 211 nM | 203 nM
GUUAUAGGAGGAUAUACAUGAGGAUCACCCAUGUCUCACCCAUGGCAACGAACCUAUUGUAGAAGGCUUGAAGA | – | – | 74.5 nM | 182 nM
GUAGGGUCAGGAUAUACGGGCGGAGGGAUGUAUUGUAGUUGGUAGAAGGGACAUGAGGAUCACCCAUGUAAGAA | – | – | 29.7 nM | 26.2 nM

Sequence | apparent Kd [1] | apparent Kd [2] | apparent Kd [3] | apparent Kd [4]
UGAUUUCAUGUAGGAUAUGCUUGGCGAAGCUACGCAGAAGGACAUGAGGAUCACCCAUGUUUUAGCGUCUGAGUAUAGAUUCUA | – | – | 30.6 nM | 187 nM
UGUCGGAGCAGAGGAUAUUACAUGAGGAUCACCCAUGUAUGAACCAAUAGCUGGAAACAGCAAUGUAAGAAGGCUGCGCCGACA | – | – | 12.5 nM | 153 nM
AAAAGAUAAGCAGGAUAUCGAACAACUCAUGGGCUAUGCCAUCCGCACAUGAGGAUCACCCAUGUCGAGAAGGGCUAAGAGUAG | – | – | 9.82 nM | 25.8 nM
GCAUUUUAUGCAGGAUAUUGACUUUGGAUUAAACAAGAAGGGCAUAACAUGAGGAUCACCCAUGUUAUAUAGGUAUAUAUGUUC | – | – | 7.45 nM | 9.62 nM
AGGUGAAAUGUAGGAUAUGGAAAUAAAUUUUAACCAGAAGGACAUGAGGAUCACCCAUGUGAUAGAGAGUUAUUUAUAACUCCA | – | – | 13.9 nM | 95.9 nM
AAUCGAUGAUCAGGAUAUGUGGAGCCUCUAAGCGAUGAGGCGUACAUGAGGAUCACCCAUGUGACACAGAAGGGAUACAUGCGG | 60.7 nM | 8.43 nM | – | –
UAUUAACACGAAGGAUAUGGUUACAUGAGGAUCACCCAUGUAUGUAUAUUGAUCUAGAUUUUUAACCAGAAGGUCGUGAGUAAA | – | – | 50.8 nM | 72.2 nM
UAUAUAUAGUAAGGAUAUGUAUAUAUUAUAUAAACAGAAGGUACUGACAUGAGGAUCACCCAUGUUUUAGUGUGGGCAUGUAGA | – | – | 67.8 nM | 98.9 nM
UGUCGGUGCAGAGGAUAUUACAUGAGGAUCACCCAUGUAUGAACCAAUAGCUGGAAACAGCAAUGUAAGAAGGCUGCUCCGACA | – | – | 11.8 nM | 168 nM
ACAGCGGCAGGAUAUGCAUGCUCCGACUUAUGCCGACAAAGACAUGAGGAUCACCCAUGUAGAAGGGCCAGCGG | – | – | 23.1 nM | 22.8 nM
UUAAUAUAUCAGGAUAUGAUUAUAUGUGUUGAAUCAGAAGGGAUAACAUGAGGAUCACCCAUGUUGUGGAGUGA | – | – | 69.3 nM | 206 nM
AUGGUACAUGAGGAUCACCCAUGUUAGGAUAUCGCGUGACCUAAAACUAAGAGACACACGAGAAGGGACGACAU | – | – | 89.6 nM | 78.1 nM
UUUAUAUAGUAAGGAUAUGUAUUAUUUCUAUCAACAGAAGGUACUGACAUGAGGAUCACCCAUGUUUUAGUGUGGGCAUGUAGU | – | – | 261 nM | 381 nM
AAUUUACAGGGAGGAUAUACAUGAGGAUCACCCAUGUCAUCAUAUGAUAUUUCUUUUGUAUGAGUGUAGAAGGCCCAACUACCA | – | – | 18.2 nM | 18.3 nM
AGGUGGUGUGGAAAGGAUAUACGGUUGAGGACAUGAGGAUCACCCAUGUGGUAGAGGACGUGAGUGUAGAAGGUUCGGGAUUGGU | 74.9 nM | 52.1 nM | – | –
UUAAAUCGAAACAUGAGGAUCACCCAUGUGUUGUAAUUAACAUAGGAUAUGUAAAUACUUUUUUAAUAGAAGGAUGAUAAUACU | 17 nM | 12.9 nM | – | –
ACCUCGUACACAGGAUAUGAUUACUUGCAGCCUGCGUUGACAUGAGGAUCACCCAUGUGGACUGAUCAGAAGGGUGAACGGAAG | – | 112 nM | – | –
UUUUGGUCAGGAUAUUGUUAGUUUAGUUGUUUGUAUUAGUUCGAGAAGGGACAUGAGGAUCACCCAUGUGGUUU | – | – | 71.8 nM | 58.9 nM
GCGAUUGCGUAGAAGGUACAAUAUAUUUCAUUGUAAGGAUAUACUUACAUGAGGAUCACCCAUGUUAAAGGAUUUAGCAAUCGC | 12.4 nM | 10.3 nM | – | –
UUUUUGUGAGGAUAUCAGUAGUAAAUAAAUAAAAUUACUACUGAGAAGGCACAUGAGGAUCACCCAUGUUCCUU | – | – | 13.7 nM | 33.4 nM
UUAAAUCAUGUAGGAUAUGCAUGGCGAAGCUACGCAGAAGGACAUGAGGAUCACCCAUGUUAUAGCUACCGAGUAAGGUGGCAA | – | – | 92.6 nM | 227 nM
AACAAGUCAGGAUAUCAUACUAAUCACUUGCUUUAAAUGUAUGAGAAGGGACAUGAGGAUCACCCAUGUAAAGA | – | – | 32.5 nM | 35.9 nM
CUUUAGUGAGGAUAUCUGGCUUCGAUCGUGAGAUCGAGGCUAGAGAAGGCACAUGAGGAUCACCCAUGUUCCUC | – | – | 40.1 nM | 439 nM
UGUCGCAGCAGAGGAUAUUACAUGAGGAUCACCCAUGUAUGAACCAAUAGCUGGAAACAGCAAUGUAAGAAGGCUGCUCCGACA | – | – | 11.7 nM | 128 nM
GGGUACAUCGGAGGAUAUCAUGUACAUACAUGAGGAUCACCCAUGUCGAUGGAGACAUCGGAGAUUGAGAAGGCCGAUGUACCG | 230 nM | 9.27 nM | – | –
UGUGUUGCGCAGGAUAUGCUGGACAUGAGAGCUGCAGAAGGGCGAACAUGAGGAUCACCCAUGUUUUCCUCGGC | – | – | 14.1 nM | 14.6 nM
GUUCUUCCUGUGAGGAUAUCCAUGUUUCGGUUUGUGGAGAAGGUACAUGAGGAUCACCCAUGUCACCCGCGUUU | – | – | 14.1 nM | 15.8 nM
